# Only a selection was taken, and hits are over-represented in it overall.
# Hep lipid drop: hepatic lipid droplet formation modulation | AML12 mouse hepatocytes, oleate lipid droplets, BODIPY imaging | inhibition, % at 6.5 µM | 0.4% of 240,000 active | AID 1656;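 active means lipid droplet intensity inhibited by at least 50%, with more than 500 cells counted; inconclusive means wells with under 300 cells, treated as cytotoxic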
#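 System: AML12 hepatocytes (mouse). Probe or stimulus: oleic acid at 100 µM to induce lipid droplet formation. Times: overnight treatment with compound plus oleate. Detection: Image-based BODIPY and DAPI two-channel analysis. Evaluation: percent inhibition of filter-corrected integrated lipid droplet intensity per well.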
# T cruzi repl: T. cruzi replication inhibition | 1.4% of 300,000 active | T. cruzi beta-gal in NIH3T3, luminescence, 90 h | inhibition, % (concentration not given with the values) | AID 1885;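 active means mean inhibition across valid replicates above about 55%, limit read from the data; inconclusive means mean below that limit but half or more replicates reach it; inactive means mean below it, under half of replicates reach it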;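 further: signal also drops with host cell toxicity which is not excluded here; higher percent means less beta-gal luminescence so fewer parasites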
#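 Incubation – ≥90 h infection period, 3 h prior cell attachment · System – NIH/3T3 fibroblasts plus reporter T. cruzi · Doses – compound pinned at 50 nL/well, DMSO · Read-out basis – percent inhibition of parasite-derived β-gal signal · Signal – luminescent β-galactosidase signal after 60 min lysis · Also added – 5000 T. cruzi trypomastigotes/well · Medium – Low-serum DMEM with 2% FBS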
# L major viab: Leishmania major promastigote growth inhibition | Leishmania major promastigotes, resazurin fluorescence viability | inhibition, % at 10 µM | 9% of 200,000 active; in the data active means inhibition above about 50%;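 further: promastigotes grown with compound for 44 hours at 28 °C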
# Redox H2O2 prof: compounds producing H2O2 with reducing agent – biochemical, NIH compound library profiling, artefact control for MLSCN library redox annotation, primary screen. DTT-dependent redox cycling H2O2, phenol red/HRP absorbance; 100% = 100 µM peroxide control, 0% = buffer. activation, % at 10 µM. 0.03% of 200,000 active;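 active means activation of at least 50% relative to the plate's high and low controls in the primary single-dose screen; inactive means activation below 50%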;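 further: compound incubated with DTT at 0.8 mM final as the reducing agent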
# MPTP block: blocks calcium-induced mitochondrial swelling; isolated mouse mitochondria, Ca2+ swelling absorbance, 30 min; inhibition, % at 10 µM; 1.4% of 360,000 active; AID 602449;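 active means inhibition of 50% or more, scaled per plate between neutral and stimulator controls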
# Numbers stand for hits; – = inactive; ? = inconclusive; · = no result shown.
SMILES,Hep lipid drop,T cruzi repl,L major viab,Redox H2O2 prof,MPTP block
CCC(C)c1ccc(NC(=S)NN2CCOCC2)cc1 (configuration not stated),–,–,–,–,–
NNc1nc2c(Cl)c(Cl)ccc2s1,–,–,99.2,–,–
Cc1nc2ccc(NS(=O)(=O)c3c(C)c(C)cc(C)c3C)cc2s1,–,–,–,–,–
CC(C(=O)Nc1ccccc1-c1ccccc1)N1CCN(Cc2ccccc2)CC1 (configuration not stated),–,–,–,–,–
O=C(CCNC(=O)C1CCN(S(=O)(=O)c2ccc(F)cc2)CC1)Nc1ccccc1,–,–,·,·,–
COc1ccccc1Nc1nc(-c2sc(NC(=O)CC(C)C)nc2C)cs1,·,–,67,–,–
COc1ccccc1N1CCN(c2ncc(C(=O)N3CCN(c4cccc(Cl)c4)CC3)c3ccccc23)CC1,–,61,62,–,–
O=C(Nc1ccc(F)c(Cl)c1)N1CCCC1,–,–,99.0,–,–
Cc1ccc(S(=O)(=O)Nc2ccc(-c3cn4ccc(C)cc4n3)cc2)cc1,–,–,–,–,–
CN1CCN(c2ccccc2NC(=O)c2cc3ccccc3o2)CC1,·,–,68,–,–
O=C(Nc1cccc(S(=O)(=O)N2CCCCC2)c1)c1c2c(nc3ccccc13)CCN(Cc1ccccc1)C2,–,–,90.5,–,–
CCOc1cc(CNC(C)(C)CO)cc(Br)c1OCc1ccc(Cl)cc1Cl,·,–,100,–,–
O=C1Nc2c(c(=O)[nH]c(=O)n2-c2ccc(F)cc2)C1(NS(=O)(=O)c1ccccc1)C(F)(F)F (configuration not stated),–,–,·,·,–
O=C(OCc1cn([C@@H]2C[C@H](c3ccccc3)N(C(=O)C3CCCCC3)C[C@H]2O)nn1)c1ccccc1,·,·,·,·,–
COc1cc(CN2CC(C)OC(C)C2)cc(OC)c1 (configuration not stated),·,–,–,–,–
CC(C)(C)C1CCC(N2CCN(c3ccccc3)CC2)CC1 (configuration not stated),–,–,·,·,–
CC1(C)CC(=O)C2=C(C1)OC1=C(C(=O)CC(C)(C)C1)C2c1ccc(O)cc1O,·,–,76,–,–
Cc1ccc(Sc2ncccc2C(=O)O)cc1C,–,–,59,–,–
Cc1ccc(C)c(NC(=O)CSc2nnc3n2CCCCC3)c1,–,–,–,–,–
Cc1nc(C(F)(F)F)c(C(=O)O)cc1-c1nc(-c2ccccc2)cs1,·,–,·,·,–
CCc1ccccc1NC(=O)c1cc(S(=O)(=O)N2CCc3ccccc32)cn1C,–,–,·,·,–
CCN1C(=O)C(O)(CC(=O)/C=C/C=C/c2ccccc2)c2ccccc21 (configuration not stated),·,–,75,–,–
COc1ccc(-n2nc([N+](=O)[O-])c(=NCCCN3CCCC3=O)n2O)cc1,–,–,–,–,–
O=C(Cn1cnc2cc([N+](=O)[O-])ccc2c1=O)NCCc1ccc(Cl)cc1,–,64,64,–,–
O=C(c1sc2cc(Cl)ccc2c1Cl)N1CCN(CCc2ccccn2)CC1,–,–,·,·,–
SMILES,Hep lipid drop,T cruzi repl,L major viab,Redox H2O2 prof,MPTP block
Cc1sc(NC(=O)COc2ccccc2)c(C#N)c1-c1ccccc1,–,–,56.5,–,–
COc1cc(NC(=O)C2CCC(CNS(=O)(=O)c3csc(C(N)=O)c3)CC2)cc(OC)c1 (configuration not stated),–,–,·,·,–
Cc1cc(OCC(O)CN)ccc1Cl (configuration not stated),–,–,92,–,–
CC(C)[C@H](NC(=O)N1CC(=O)Nc2ccccc21)C(=O)N1CCC[C@@H]1C(=O)O,–,–,·,·,–
COc1ccc(/C=C/CN2CCN(CCc3ccccc3)C(CCO)C2)cc1 (configuration not stated),–,–,89.6,–,–
CC(=O)Nc1c(Br)cc2c(c1Br)C(=O)c1ccccc1-2,·,·,·,·,–
CCN(C(=O)CSc1ncccn1)c1cccc2ccccc12,·,·,·,·,–
Cc1cccc(C)c1NC(=O)CSc1nc(-c2ccco2)cc(C(F)(F)F)n1,–,–,–,–,–
CN(CCOCCOc1ccc(F)cc1)Cc1ccccc1,–,–,·,·,–
COC(=O)[C@@]1(Cc2ccc(F)cc2)[C@H]2c3cc(C(=O)N4CCCC4)n(CCc4ccc(OC)c(Br)c4)c3C[C@H]2CN1C(=O)c1ccccc1,·,·,·,·,–
Cc1sc2nc(SCc3ccc(C(=O)O)cc3)n(Cc3ccco3)c(=O)c2c1C,–,61,·,·,–
CCOc1ccc(NC(=S)N(CCc2c(C)[nH]c3ccc(C)cc23)Cc2ccncc2)cc1,–,–,70,–,–
Cc1nn(C(=O)c2ccc([N+](=O)[O-])cc2)c(C)c1Br,–,–,·,·,–
FC(F)(F)c1cc(C(F)(F)F)c2ccc(N/N=C/c3ccccc3)nc2n1,·,–,–,–,–
COC(=O)COc1cccc(NC(=O)COc2ccccc2)c1,–,–,91,–,–
O=C(CN1CCN(C/C=C/c2ccccc2)CC1)NCc1ccccc1,–,–,63,–,–
CC(C)(C)NCc1ccccc1OCc1cccs1,·,–,82,–,–
Cc1ccsc1C1CC(=O)OC2=C1C(=O)CC(C)(C)C2 (configuration not stated),–,–,–,–,·
C/C(CCC(C)C)=N\Nc1cc(C)c2ccccc2n1,–,–,67,–,–
CC1CN(CCOc2ccc(F)cc2)CC(C)O1 (configuration not stated),–,–,·,·,–
CCN1CCN(CCOc2cccc(Oc3ccccc3)c2)CC1,–,?,95,–,–
CCCCNC(=S)N/N=C/C1=CCC2CC1C2(C)C (configuration not stated),–,–,100,–,–
Cc1ccc(S(=O)(=O)NN=C2CCC(C(C)(C)C)CC2)cc1[N+](=O)[O-] (configuration not stated),–,–,–,–,–
CCC(C)c1ccc(NC(=O)c2c([N+](=O)[O-])cnn2CC)cc1 (configuration not stated),–,–,·,·,–
O=S(=O)(c1cccc(Br)c1)N1CCN(C(=S)NCC2CCCO2)CC1 (configuration not stated),·,–,·,·,–
SMILES,Hep lipid drop,T cruzi repl,L major viab,Redox H2O2 prof,MPTP block
CC1=CC(C)(C)N(S(=O)(=O)c2ccc(F)cc2)c2ccc(C)cc21,–,–,–,–,–
COc1cc(CNC(C)(C)C)cc(Br)c1OCc1cccs1,–,–,86,–,–
CCCCCCC1CC(=CN(C)C)C(=O)O1 (configuration not stated),·,·,·,·,–
CC(C)CCN(C(=O)Nc1ccccc1)C(C)c1cccs1 (configuration not stated),–,–,83.3,–,–
COCCn1nnnc1C(CC(C)C)N1CCN(c2nc3ccccc3s2)CC1 (configuration not stated),–,–,–,–,–
O=C(NC1CCN(S(=O)(=O)c2cccc(Cl)c2)CC1)C1CCCCC1,–,–,·,·,–
COc1ccc(NS(=O)(=O)c2cc([N+](=O)[O-])ccc2N/N=C/c2c(C)[nH]c3ccccc23)cc1,·,·,·,·,–
Cc1cccc(-c2nc(NCCCN3CCOCC3)c3ccccc3n2)c1,–,–,100,–,–
Cc1cccc(NC(=O)CC23CC4CC(C2)CC(n2nnc(C)n2)(C4)C3)c1,–,–,54.8,–,–
O=C(CSc1nc2nn(-c3ccccc3)c(=O)c-2c2n1CCCCC2)Nc1ccc(F)c(F)c1,·,·,·,·,–

# Source: PubChem (several laboratories)
